pIC50: −log10 of the molar value.
Experiments:
Mus musculus [1] = test: In vivo average survival rate of mouse infected by T.b. rhodesiense was determined for a period of 60 days at dose of 75 mg/kg by p.o. administration; type: functional; conditions: route oral
In short: (§1)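 Mice infected with T. b. rhodesiense STIB900. Diamidines were given intraperitoneally and prodrugs orally, with an untreated infected control group. Parasitemia was monitored daily to day 14, then twice weekly to day 60. For relapsing mice, the day of death was recorded and survival time was averaged in days.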

Mus musculus [2] = test: No. of mice that survived T.b. rhodesiense infection and are parasite free for 60 days was determined at dose of 75 mg/kg by p.o. administration; 4 animals tested; type: functional; conditions: route oral
In short: (§2)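 Mice infected with T. b. rhodesiense STIB900. Diamidines were given intraperitoneally and prodrugs orally. An untreated infected group served as control. Parasitemia was checked daily up to day 14 post-infection, then twice weekly up to day 60. A cure was counted as a mouse that survived and stayed parasite-free for 60 days.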

Plasmodium falciparum = test: In vitro inhibitory activity against Plasmodium falciparum; type: functional, organism-based
[3] = test system: Trypanosoma brucei rhodesiense; test: In vitro inhibitory activity against T. b. rhodesiense; type: functional, organism-based
Nucleic Acid [4] = test system: Nucleic Acid
Mus musculus [5] = test: In vivo average survival rate of mouse infected by T.b. rhodesiense was determined for a period of 60 days at dose of 100 mg/kg by p.o. administration; type: functional; conditions: route oral; in short: as §1
Mus musculus [6] = test: No. of mice that survived T.b. rhodesiense infection and are parasite free for 60 days was determined at dose of 100 mg/kg by p.o. administration; 4 animals tested; type: functional; conditions: route oral; in short: as §2
Nucleic Acid [7] = conditions: Bos taurus
Mus musculus [8] = test: In vivo average survival rate of mouse infected by T.b. rhodesiense was determined for a period of 60 days at dose of 20 mg/kg by i.p. administration; type: functional; conditions: route intraperitoneal; in short: as §1
Mus musculus [9] = test: No. of mice that survived T.b. rhodesiense infection and are parasite free for 60 days was determined at dose of 20 mg/kg by i.p. administration; 4 animals tested; type: functional; conditions: route intraperitoneal; in short: as §2
Nucleic Acid [10] = test system: Nucleic Acid; remark: listed apart in the source
Mus musculus [11] = test: In vivo average survival rate of mouse infected by T.b. rhodesiense was determined for a period of 60 days at dose of 50 mg/kg by p.o. administration; type: functional; conditions: route oral; in short: as §1
Mus musculus [12] = test: In vivo average survival rate of mouse infected by T.b. rhodesiense was determined for a period of 60 days at dose of 5 mg/kg by p.o. administration; type: functional; conditions: route oral; in short: as §1
Mus musculus [13] = test: No. of mice that survived T.b. rhodesiense infection and are parasite free for 60 days was determined at dose of 50 mg/kg by p.o. administration; 4 animals tested; type: functional; conditions: route oral; in short: as §2
Mus musculus [14] = test: In vivo antitrypanosomal activity against T.b. rhodesiense mouse and no. of that survive and are parasite free for 60 days was determined at dose of 5 mg/kg by p.o. administration; 4 animals tested; type: functional; conditions: route oral; in short: as §2
Mus musculus [15] = test: No. of mice that survived T.b. rhodesiense infection and are parasite free for 60 days was determined at dose of 5 mg/kg by p.o. administration; 4 animals tested; type: functional; conditions: route oral; in short: as §2
Mus musculus [16] = test: No. of mice that survived T.b. rhodesiense infection and are parasite free for 60 days was determined at dose of 50 mg/kg by p.o. administration; 5 animals tested; type: functional; conditions: route oral; in short: as §2
Mus musculus [17] = test: No. of mice that survived T.b. rhodesiense infection and are parasite free for 60 days was determined at dose 5 mg/kg of by p.o. administration; 4 animals tested; type: functional; conditions: route oral; in short: as §2

## N/C(=N\O)c1ccc(-c2ccc(-c3ccc(/C(N)=N\O)cn3)o2)nc1
Mus musculus [1]
  Survival: 18 days
Mus musculus [2]
  Cures: 0
Plasmodium falciparum
  pIC50: < 4.99
[3]
  pIC50: 4.25
Nucleic Acid [4]
  ΔTm: 0.9

## CCONC(=N)c1ccc(-c2ccc(-c3ccc(C(=N)NOCC)cn3)o2)cc1
Mus musculus [5]
  Survival: 60 days
Mus musculus [6]
  Cures: 4
Plasmodium falciparum
  pIC50: 5.14
[3]
  pIC50: 5.08

## N=C(N)c1ccc(Cc2ccc(-c3ccc(C(=N)N)nc3)o2)cc1
Plasmodium falciparum
  pIC50: 6.83
[3]
  pIC50: 6.83
Nucleic Acid [7]
  ΔTm: 1.3
Nucleic Acid [4]
  ΔTm: 3.6

## N=C(N)c1ccc(-c2ccc(-c3ccc(C(=N)N)nc3)o2)cn1
Mus musculus [8]
  Survival: 59 days
Mus musculus [9]
  Cures: 3
Plasmodium falciparum
  pIC50: 8.41
[3]
  pIC50: 8.15
Nucleic Acid [7]
  ΔTm: 8.2
Nucleic Acid [10]
  ΔTm: 18.5

## N=C(N)c1ccc(OCCCCCOc2ccc(C(=N)N)cc2)cc1 [PENTAMIDINE]
Mus musculus [8]
  Survival: 40.8 days
Mus musculus [9]
  Cures: 0
Nucleic Acid [7]
  ΔTm: 2

## CO/N=C(\N)c1ccc(-c2ccc(-c3ccc(/C(N)=N/OC)cn3)o2)nc1
Mus musculus [11]
  Survival: 60 days
Mus musculus [12]
  Survival: 40 days
Mus musculus [13]
  Cures: 4
Mus musculus [14]
  Cures: 1
Plasmodium falciparum
  pIC50: 5.75
[3]
  pIC50: 4.95

## N=C(NO)c1ccc(-c2ccc(-c3ccc(/C(N)=N/O)nc3)o2)cn1
Mus musculus [11]
  Survival: 30 days
Mus musculus [13]
  Cures: 1
Plasmodium falciparum
  pIC50: < 4.98
[3]
  pIC50: < 4.68

## N=C(NO)c1ccc(-c2ccc(-c3ccc(/C(N)=N\O)cc3)s2)nc1
Plasmodium falciparum
  pIC50: < 4.98

## N=C(N)c1ccc(-c2ccc(-c3ccc(C(=N)N)nc3)o2)cc1
Mus musculus [8]
  Survival: 56.5 days
Mus musculus [9]
  Cures: 2
Plasmodium falciparum
  pIC50: 7.74
[3]
  pIC50: 8.51
Nucleic Acid [7]
  ΔTm: 3.1
Nucleic Acid [4]
  ΔTm: 22.6

## CONC(=N)c1ccc(-c2ccc(-c3ccc(C(=N)NOC)nc3)o2)cc1
Mus musculus [12]
  Survival: 34.25 days
Mus musculus [1]
  Survival: 60 days
Mus musculus [15]
  Cures: 1
Mus musculus [2]
  Cures: 4
Plasmodium falciparum
  pIC50: 5.07
[3]
  pIC50: 5.19

## N=C(N)c1ccc(-c2ccc(-c3cccc(C(=N)N)c3)o2)nc1
Mus musculus [8]
  Survival: 26.25 days
Mus musculus [9]
  Cures: 0
Plasmodium falciparum
  pIC50: 8.06
[3]
  pIC50: 7.39
Nucleic Acid [7]
  ΔTm: 3.3
Nucleic Acid [4]
  ΔTm: 7.3

## N=C(N)c1ccc(-c2ccc(-c3ccc(C(=N)N)cn3)o2)nc1
Mus musculus [8]
  Survival: 60 days
Mus musculus [9]
  Cures: 4
Plasmodium falciparum
  pIC50: 7.08
[3]
  pIC50: 7.68
Nucleic Acid [7]
  ΔTm: 5.4
Nucleic Acid [4]
  ΔTm: 15.5

## N=C(NO)c1ccc(-c2ccc(-c3ccc(/C(N)=N/O)cn3)o2)cc1
Mus musculus [5]
  Survival: 54 days
Mus musculus [6]
  Cures: 0
Plasmodium falciparum
  pIC50: 5.37
[3]
  pIC50: 3.92

## CONC(=N)c1ccc(-c2ccc(-c3ccc(C(=N)NOC)nc3)o2)cn1
Mus musculus [5]
  Survival: 21.75 days
Mus musculus [6]
  Cures: 0
Plasmodium falciparum
  pIC50: 5.88
[3]
  pIC50: 5.72
Nucleic Acid [4]
  ΔTm: -0.5

## CONC(=N)c1ccc(-c2ccc(-c3ccc(C(=N)NOC)cn3)s2)cc1
Plasmodium falciparum
  pIC50: 5.31
[3]
  pIC50: 5.03
Nucleic Acid [4]
  ΔTm: 0

## N=C(NO)c1cccc(-c2ccc(-c3ccc(/C(N)=N\O)cn3)o2)c1
Plasmodium falciparum
  pIC50: 4.38
[3]
  pIC50: 4.88

## CONC(=N)c1ccc(-c2ccc(-c3ccc(C(=N)NOC)cc3)o2)cc1 [PAFURAMIDINE]
Mus musculus [11]
  Survival: 60 days
Mus musculus [16]
  Cures: 2

## CO/N=C(\N)c1ccc(-c2ccc(-c3ccc(/C(N)=N/OC)cn3)o2)cc1
Mus musculus [12]
  Survival: 60 days
Mus musculus [17]
  Cures: 4
Plasmodium falciparum
  pIC50: 5.31
[3]
  pIC50: 4.43
Nucleic Acid [4]
  ΔTm: 0.9

## N=C(N)c1ccc(-c2ccc(-c3ccc(C(=N)N)cc3)o2)cc1 [FURAMIDINE]
Mus musculus [8]
  Survival: 52.5 days
Mus musculus [9]
  Cures: 0
Nucleic Acid [7]
  ΔTm: 8.9

## N=C(NO)c1ccc(-c2ccc(-c3ccc(/C(N)=N/O)nc3)o2)cc1
Mus musculus [1]
  Survival: 52.75 days
Mus musculus [2]
  Cures: 3
Plasmodium falciparum
  pIC50: < 4.93

## N=C(NO)c1ccc(-c2ccc(-c3ccc(/C(N)=N\O)cc3)o2)cc1
Mus musculus [5]
  Survival: 50 days
Mus musculus [6]
  Cures: 0

## N=C(N)c1ccc(-c2ccc(-c3ccc(C(=N)N)cn3)o2)cc1
Mus musculus [8]
  Survival: 60 days
Mus musculus [9]
  Cures: 4
[3]
  pIC50: 8.15
Nucleic Acid [7]
  ΔTm: 6.6

From ChEMBL document CHEMBL1145745 (J Med Chem, 2003)
